The test system of experiment [1] is L15. Kind of experiment: Steady-State [Ca2+] Release from Saponin-Permeabilized L15 Cell Lines.
The subject of experiment [2] is RBL-1. Kind of experiment: Steady-State [Ca2+] Release from Saponin-Permeabilized RBL Cell Lines. It counts as functional, cell-based, Rattus norvegicus.
Experiment [3] has as its target Inositol 1,4,5-trisphosphate receptor (Homo sapiens, UniProt Q14571+Q14573+Q14643). The experiment can be described thus: The compound was tested for inhibitory activity against Inositol 1,4,5-trisphosphate receptor in L15 cell line. In kind it is cell-based. The method in brief:
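Incubation was 30 min at 4 °C with EGTA. Bound and free ligand were separated by vacuum filtration through glass fiber filters and counted by scintillation. IC50 and Hill slope came from computer curve fitting. At least three experiments in duplicate, mean ± SEM.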

Experiment [4] is described as follows: Hill slope by computer-assisted curve fitting.
Experiment [5] is described as follows: Hill slope by computer-assisted curve fitting.
Experiment [6] deals with Lvec. Kind of experiment: Steady-State [Ca2+] Release from Saponin-Permeabilized Lvec Cell Lines. It counts as functional, cell-based. The essentials:
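⁴⁵Ca²⁺ release end point assay at 22 °C in saponin-permeabilized L15 cells (mouse L fibroblasts overexpressing type 1 InsP₃R about 8-fold) or Lvec vector-control cells. Stores were loaded with ⁴⁵Ca²⁺ in ATP-dependent fashion to steady state (about 15 min). Buffer was 120 mM KCl, 2 mM KH₂PO₄, 5 mM succinate, 20 mM Hepes, 2 mM ATP and 2.4 mM MgCl₂, at pH 7.2, with free Ca²⁺ set to 80–150 nM with EGTA. Retained ⁴⁵Ca²⁺ was counted by scintillation. 100% was the release by 10 µM Ins(1,4,5)P₃. EC50 and Hill slope came from curve fitting. At least four experiments in duplicate, mean ± SEM.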

For experiment [7], the system named is SH-SY5Y. The experiment can be described thus: Steady-State [Ca2+] Release from Saponin-Permeabilized SH-SY5Y cell line. In kind it is functional, cell-based, Homo sapiens.

“And” between values parts separate entries of the source, which are not always exact repeats. Equal entries are not always repeated.

The term EC50 denotes the concentration at which the effect is half-maximal. Lower therefore signals a more potent agent. Consider `O=P(O)(O)O[C@@H]1[C@H](O)[C@H](O)[C@@H](OP(=O)(O)O)[C@H](OP(=O)(O)O)[C@H]1O` (stereo in doubt; 5) [INS(1,4,5)P3], for which the EC50 in experiment [1] turned out to be 740 nM; in experiment [2], 4300 nM.

Usually IC50 stands for the point on the concentration scale where inhibition reaches its midpoint. The low end stands for inhibition by little substance, the high end for a need for much substance. In turn, `O=P(O)(O)OC1C(O)C(OP(=O)(O)O)C(OP(=O)(O)O)C(O)C1OP(=O)(O)O` (stereo unspecified) showed an IC50 in experiment [3] of 172 nM.

By Hill coefficient is commonly meant the slope factor of the fitted curve. Consider `O=P(O)(O)O[C@@H]1[C@H](O)[C@H](O)[C@@H](OP(=O)(O)O)[C@H](OP(=O)(O)O)[C@H]1O` (stereo in doubt; 1), for which the Hill coefficient in experiment [4] is 0.96 and 1.17; in experiment [5], 1.

As to `O=P(O)(O)O[C@@H]1[C@H](O)[C@H](O)[C@@H](OP(=O)(O)O)[C@H](OP(=O)(O)O)[C@H]1O` (stereo in doubt; 1) [INS(1,4,5)P3], the EC50 in experiment [1] was determined as 123 nM; in experiment [6], 247 nM; in experiment [2], 170 nM; in experiment [7] it was 51.6 nM.

With `O=P(O)(O)O[C@@H]1[C@H](O)[C@H](O)[C@@H](OP(=O)(O)O)[C@H](OP(=O)(O)O)[C@H]1O` (stereo in doubt) [INS(1,4,5)P3], the figures for the EC50 in experiment [2] and in experiment [7] were 4200 nM and 171 nM, respectively.

Values taken from ChEMBL document CHEMBL1132647, “Synthesis, calcium mobilizing, and physicochemical properties of D-chiro-inositol 1,3,4,6-tetrakisphosphate, a novel and potent ligand at the D-myo-inositol 1,4,5-trisphosphate receptor” (J Med Chem, 1999).
